Measured values reported in ChEMBL document CHEMBL1136635, “Modification of the N-terminus of peptidomimetic protein tyrosine phosphatase 1B (PTP1B) inhibitors: identification of analogues with cellular activity” (Bioorg Med Chem Lett, 2003).
pKi: −log10 of the molar value. Square brackets hold non-standard residues; d marks the D form. Peptide text beside a SMILES is read from it. sY = N[C@@H](Cc1ccc(OS(=O)(=O)O)cc1)C(=O)O; Nle = CCCC[C@H](N)C(=O)O

Assays:
[1] = target: Receptor-type tyrosine-protein phosphatase F (Homo sapiens) (UniProt P10586); test: Inhibitory activity against phosphatase (LAR) at a concentration of 100 uM
Chain of Receptor-type tyrosine-protein phosphatase F (Homo sapiens) (P10586 whole entry, the tested form may be a part): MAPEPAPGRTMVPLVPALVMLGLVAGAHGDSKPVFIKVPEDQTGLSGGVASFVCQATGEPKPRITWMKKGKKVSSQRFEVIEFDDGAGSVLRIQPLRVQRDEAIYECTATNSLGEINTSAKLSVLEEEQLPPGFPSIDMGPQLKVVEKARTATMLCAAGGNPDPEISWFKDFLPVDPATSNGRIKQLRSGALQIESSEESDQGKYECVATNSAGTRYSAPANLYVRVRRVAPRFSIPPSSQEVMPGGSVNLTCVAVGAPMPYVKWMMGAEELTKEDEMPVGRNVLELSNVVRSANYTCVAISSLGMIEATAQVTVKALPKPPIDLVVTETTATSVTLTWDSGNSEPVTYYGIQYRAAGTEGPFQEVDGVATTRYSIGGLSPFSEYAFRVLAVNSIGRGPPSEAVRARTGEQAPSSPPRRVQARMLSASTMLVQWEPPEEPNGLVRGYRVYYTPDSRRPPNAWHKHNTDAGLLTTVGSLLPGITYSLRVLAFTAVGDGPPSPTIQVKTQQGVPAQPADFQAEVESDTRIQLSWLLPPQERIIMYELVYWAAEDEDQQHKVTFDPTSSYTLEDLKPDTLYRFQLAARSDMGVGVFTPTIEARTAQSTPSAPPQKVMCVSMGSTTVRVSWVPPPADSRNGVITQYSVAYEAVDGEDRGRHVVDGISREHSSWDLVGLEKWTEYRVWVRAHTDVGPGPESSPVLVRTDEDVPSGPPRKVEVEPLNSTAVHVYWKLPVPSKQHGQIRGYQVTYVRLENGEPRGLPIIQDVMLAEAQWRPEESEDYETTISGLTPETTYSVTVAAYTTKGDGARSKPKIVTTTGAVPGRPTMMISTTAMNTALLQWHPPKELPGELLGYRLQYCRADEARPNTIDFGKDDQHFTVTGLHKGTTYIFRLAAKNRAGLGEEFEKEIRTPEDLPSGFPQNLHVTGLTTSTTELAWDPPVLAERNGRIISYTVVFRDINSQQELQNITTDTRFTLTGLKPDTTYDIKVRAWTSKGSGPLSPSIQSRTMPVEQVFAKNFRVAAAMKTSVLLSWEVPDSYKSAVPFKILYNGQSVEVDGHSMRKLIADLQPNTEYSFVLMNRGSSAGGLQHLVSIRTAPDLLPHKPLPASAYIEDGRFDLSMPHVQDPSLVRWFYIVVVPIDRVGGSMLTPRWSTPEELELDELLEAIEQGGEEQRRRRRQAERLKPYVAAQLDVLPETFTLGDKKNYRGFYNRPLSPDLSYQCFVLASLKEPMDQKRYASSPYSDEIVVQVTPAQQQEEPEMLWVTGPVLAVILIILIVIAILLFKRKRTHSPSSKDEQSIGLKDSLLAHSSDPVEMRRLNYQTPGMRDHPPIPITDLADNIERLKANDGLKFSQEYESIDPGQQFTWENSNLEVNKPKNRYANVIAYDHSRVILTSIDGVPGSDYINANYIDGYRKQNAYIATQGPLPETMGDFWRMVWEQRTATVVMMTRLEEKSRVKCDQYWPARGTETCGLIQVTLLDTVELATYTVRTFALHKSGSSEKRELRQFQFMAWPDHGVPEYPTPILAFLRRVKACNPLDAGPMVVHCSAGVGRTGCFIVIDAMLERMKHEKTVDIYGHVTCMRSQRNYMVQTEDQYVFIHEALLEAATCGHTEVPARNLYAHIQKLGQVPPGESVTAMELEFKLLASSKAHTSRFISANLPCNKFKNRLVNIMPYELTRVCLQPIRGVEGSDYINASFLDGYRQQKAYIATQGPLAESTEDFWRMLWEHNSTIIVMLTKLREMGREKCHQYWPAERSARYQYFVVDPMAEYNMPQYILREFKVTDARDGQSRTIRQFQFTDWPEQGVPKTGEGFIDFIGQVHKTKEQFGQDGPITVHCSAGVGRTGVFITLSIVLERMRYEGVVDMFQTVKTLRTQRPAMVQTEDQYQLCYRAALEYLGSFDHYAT
In short: (§1)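 Purified recombinant human enzyme constructs; PTP1B is a C-terminally truncated soluble form, tested alongside LAR and SHP-2. Activity is read as the initial rate of p-nitrophenyl phosphate (pNPP) hydrolysis and reported as percent inhibition. PTP1B is tested at 100, 10 and 1 µM, or 10 and 1 µM in the salicylate series; LAR and SHP-2 at 100 µM.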

[2] = target: T1, Tyrosine-protein phosphatase non-receptor type 1 (Homo sapiens) (UniProt P18031); test: Inhibitory activity against human protein tyrosine phosphatase 1B (PTP1B) at a concentration of 1 uM; in short: as §1
T1 sequence (whole entry): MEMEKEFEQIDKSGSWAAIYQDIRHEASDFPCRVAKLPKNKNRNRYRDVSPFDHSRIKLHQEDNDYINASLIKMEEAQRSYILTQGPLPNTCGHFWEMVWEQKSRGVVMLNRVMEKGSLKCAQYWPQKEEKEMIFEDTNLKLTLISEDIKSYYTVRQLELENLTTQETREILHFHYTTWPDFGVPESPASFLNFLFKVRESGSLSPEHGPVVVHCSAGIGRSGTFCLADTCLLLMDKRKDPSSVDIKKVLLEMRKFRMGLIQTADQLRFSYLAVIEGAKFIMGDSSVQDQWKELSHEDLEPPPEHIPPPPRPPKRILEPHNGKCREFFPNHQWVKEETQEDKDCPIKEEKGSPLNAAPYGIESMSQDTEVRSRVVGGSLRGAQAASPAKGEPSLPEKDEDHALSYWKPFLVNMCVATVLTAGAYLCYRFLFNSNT

[3] = target: T1, Tyrosine-protein phosphatase non-receptor type 1 (Homo sapiens); test: Inhibitory activity against human protein tyrosine phosphatase 1B (PTP1B) at a concentration of 10 uM; in short: as §1
[4] = target: Tyrosine-protein phosphatase non-receptor type 11, SHP-2 (Homo sapiens) (UniProt Q06124); test: Inhibitory activity against phosphatase (SHP-2) at a concentration of 100 uM
[5] = Uptake of 2-DOG (2-deoxyglucose) into L6 myocytes in the presence of half-maximal concentration of insulin at 100 uM; assay type: functional, Rattus norvegicus
In short: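 L6 myotubes are exposed to compound at 100 µM with 10 nM insulin, a dose eliciting about 50% of maximal uptake. The initial rate of 2-[3H]deoxyglucose uptake is measured, with L-[14C]glucose marking extracellular space, and normalized to recovered lysate protein. Net insulin-dependent transport with inhibitor is expressed as a percent of that without inhibitor.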

[6] = target: T2, Tyrosine-protein phosphatase non-receptor type 11 (Homo sapiens) (UniProt Q06124); test: Inhibition of recombinant human phosphatase (SHP-2) at a concentration of 100 uM; in short: as §1
T2 sequence (whole entry): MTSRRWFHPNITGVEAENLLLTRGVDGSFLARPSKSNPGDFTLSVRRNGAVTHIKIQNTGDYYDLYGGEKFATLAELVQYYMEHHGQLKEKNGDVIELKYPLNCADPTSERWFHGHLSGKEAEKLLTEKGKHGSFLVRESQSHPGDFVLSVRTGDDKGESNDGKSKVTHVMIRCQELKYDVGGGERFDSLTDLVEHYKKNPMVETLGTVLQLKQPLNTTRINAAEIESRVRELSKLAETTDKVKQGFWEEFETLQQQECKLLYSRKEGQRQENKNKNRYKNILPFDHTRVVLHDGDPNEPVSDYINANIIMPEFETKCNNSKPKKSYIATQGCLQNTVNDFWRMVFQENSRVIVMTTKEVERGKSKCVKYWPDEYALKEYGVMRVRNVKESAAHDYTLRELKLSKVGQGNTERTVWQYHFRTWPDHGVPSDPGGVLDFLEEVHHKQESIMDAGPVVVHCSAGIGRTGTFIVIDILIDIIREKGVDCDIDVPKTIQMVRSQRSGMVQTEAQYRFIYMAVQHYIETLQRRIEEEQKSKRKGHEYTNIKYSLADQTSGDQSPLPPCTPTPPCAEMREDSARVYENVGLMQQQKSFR

[7] = target: T1, Tyrosine-protein phosphatase non-receptor type 1 (Homo sapiens); test: Inhibitory activity against human protein tyrosine phosphatase 1B (PTP1B) at a concentration of 100 uM; in short: as §1
[8] = target: T3, Tyrosine-protein phosphatase non-receptor type 1 (Homo sapiens, UniProt P18031); test: Inhibitory activity against human protein tyrosine phosphatase 1B (PTP1B)
T3 sequence (P18031 whole entry): T1 sequence (whole entry)
In short: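 Ki against a C-terminally truncated, soluble recombinant human PTP1B. Initial rates of pNPP hydrolysis are measured, and the Ki is computed by the Cornish-Bowden direct linear method.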

[9] = target: T2, Tyrosine-protein phosphatase non-receptor type 11 (Homo sapiens); test: Inhibitory activity against phosphatase ([…]) at a concentration of 100 uM; in short: as §1

| Compound | inhibition [1] | inhibition [2] | inhibition [3] | inhibition [4] | Control Uptake [5] | inhibition [6] | inhibition [7] | pKi [8] | inhibition [9] |
| --- | --- | --- | --- | --- | --- | --- | --- | --- | --- |
| CCCCCCCCCCCCCCCCCC(=O)N[C@@H](Cc1ccccc1)C(=O)N[C@@H](Cc1ccc(OCC(=O)O)c(C(=O)O)c1)C(=O)NCCCCC | 0% | 1% | 3% | 54% | – | – | – | – | – |
| CCCCCNC(=O)[C@H](Cc1ccc(OC(C(=O)O)C(=O)O)cc1)NC(=O)[C@H](Cc1ccc2ccccc2c1)NC(=O)OC(C)(C)C | 4% | 3% | 29% | – | 62% | 3% | 90% | – | – |
| CCCCCNC(=O)[C@H](Cc1ccc(OC(C(=O)O)C(=O)O)cc1)NC(=O)[C@H](Cc1ccccc1)NC(=O)NC(C)(C)C | 21% | 9% | 40% | – | 93% | 6% | 86% | – | – |
| CCCCCNC(=O)[C@H](Cc1ccc(OCC(=O)O)c(C(=O)O)c1)NC(=O)[C@H](Cc1ccccc1)NC(=O)CCc1ccccc1 | 0% | 22% | 74% | – | 136% | 12% | – | 5.85 | – |
| CCCCCNC(=O)[C@H](Cc1ccc(OCC(=O)O)c(C(=O)O)c1)NC(=O)[C@H](Cc1ccccc1)NC(=O)Cc1ccc(OC)cc1 | 5% | 46% | 87% | – | 141% | 25% | – | 6.17 | – |
| CCCCCNC(=O)[C@H](Cc1ccc(OC(C(=O)O)C(=O)O)cc1)NC(=O)[C@H](C)NC(=O)OC(C)(C)C | 0% | 7% | 36% | – | 88% | 3% | 83% | 4.85 | – |
| CCCCCNC(=O)[C@H](Cc1ccc(OC(C(=O)O)C(=O)O)cc1)NC(=O)[C@H](Cc1ccccc1)NS(C)(=O)=O | 0% | 9% | 40% | – | 93% | 8% | 86% | – | – |
| CCCCCNC(=O)[C@H](Cc1ccc(OC(C(=O)O)C(=O)O)cc1)NC(=O)[C@H](CSCc1ccccc1)NC(=O)OC(C)(C)C | 0% | 3% | 16% | – | 89% | 0% | 83% | – | – |
| CCCCCNC(=O)[C@H](Cc1ccc(OC(C(=O)O)C(=O)O)cc1)NC(=O)[C@H](Cc1ccccc1)NC(=O)CCN(CC)CC | 0% | 12% | 54% | – | 89% | 14% | 92% | – | – |
| CCCCCNC(=O)[C@H](Cc1ccc(OC(C(=O)O)C(=O)O)cc1)NC(=O)[C@H](Cc1c(F)c(F)c(F)c(F)c1F)NC(=O)OC(C)(C)C | 8% | 5% | 25% | – | 100% | 0% | 80% | – | – |
| CCCCCNC(=O)[C@H](Cc1ccc(OC(C(=O)O)C(=O)O)cc1)NC(=O)[C@H](Cc1ccccc1)NS(=O)(=O)Cc1ccccc1 | 6% | 4% | 16% | – | 98% | 10% | 62% | – | – |
| CCCCCNC(=O)[C@H](Cc1ccc(OC(C(=O)O)C(=O)O)cc1)NC(=O)[C@@H](NC(=O)OC(C)(C)C)C(C)C | 0% | 3% | 18% | 0% | – | – | 72% | – | – |
| CCCCCNC(=O)[C@H](Cc1ccc(OC(C(=O)O)C(=O)O)cc1)NC(=O)[C@H](COCc1ccccc1)NC(=O)OC(C)(C)C | 3% | 3% | 19% | – | 79% | 0% | 71% | – | – |
| CCCCCNC(=O)[C@H](Cc1ccc(OC(C(=O)O)C(=O)O)cc1)NC(=O)[C@H](Cc1ccccc1)NC(=O)OC(C)(C)C | 27% | 7% | 48% | – | 88% | – | 91% | 5.05 | 10% |
| CCCCCNC(=O)[C@H](Cc1ccc(OCC(=O)O)c(C(=O)O)c1)NC(=O)[C@H](Cc1ccccc1)NC(=O)CCC(=O)O | – | – | – | – | – | – | – | 6.66 | – |
| CCCC[C@H](NC(=O)[C@H](Cc1ccc(OS(=O)(=O)O)cc1)NC(=O)[C@H](CC(=O)O)NC(C)=O)C(N)=O (Ac-Asp-[sY]-[Nle]-NH2) | – | – | – | – | – | – | – | 5.30 | – |
| CCCCCNC(=O)[C@H](Cc1ccc(OC(C(=O)O)C(=O)O)cc1)NC(=O)[C@H](CC[S+](C)[O-])NC(=O)OC(C)(C)C (stereo partly drawn) | 0% | 7% | 21% | – | 70% | 6% | 67% | – | – |
| CCCCCNC(=O)[C@H](Cc1ccc(OC(C(=O)O)C(=O)O)cc1)NC(=O)[C@H](CC1CCCCC1)NC(=O)OC(C)(C)C | 4% | 1% | 18% | – | 93% | 0% | 88% | – | – |
| CCCCCNC(=O)[C@H](Cc1ccc(OC(C(=O)O)C(=O)O)cc1)NC(=O)[C@H](Cc1c[nH]c2ccccc12)NC(=O)OC(C)(C)C | 18% | 10% | 44% | – | 92% | 9% | 89% | – | – |
| CCCCCNC(=O)[C@H](Cc1ccc(OC(C(=O)O)C(=O)O)cc1)NC(=O)[C@H](CC(C)C)NC(=O)OC(C)(C)C | 3% | 4% | 24% | – | 84% | 5% | 76% | – | – |
| CCCCCNC(=O)[C@H](Cc1ccc(OC(C(=O)O)C(=O)O)cc1)NC(=O)[C@H](CCSC)NC(=O)OC(C)(C)C | 0% | 5% | 25% | – | 74% | 4% | 82% | – | – |
| CCCCCNC(=O)[C@H](Cc1ccc(OCC(=O)O)c(C(=O)O)c1)NC(=O)[C@H](Cc1ccccc1)NC(=O)Cc1ccc(C(F)(F)F)cc1 | 0% | 39% | 85% | – | 130% | 28% | – | 6.23 | – |
| CCCCCNC(=O)[C@H](Cc1ccc(OCC(=O)O)c(C(=O)O)c1)NC(=O)[C@H](Cc1ccccc1)NC(=O)Cn1nnnc1S | 0% | 57% | 91% | – | 89% | 10% | – | 6.15 | – |
| CCCCCNC(=O)[C@H](Cc1ccc(OCC(=O)O)c(C(=O)O)c1)NC(=O)[C@H](Cc1ccccc1)NC(=O)Oc1ccccc1 | 0% | 43% | 85% | – | 103% | 11% | – | 6.06 | – |
